Test results published in ChEMBL document CHEMBL4138082 (Eur J Med Chem, 2017).
The source made the active and inactive calls. The rule behind the calls is not given here.

Key:
[1] = test system: HepG2; assay: Cell cycle arrest in human HepG2 cells assessed as G1 phase accumulation at 0.0625 uM after 48 hrs by propidium iodide staining based flow cytometry (reference value: 32.74%); assay type: functional
Summary of the method: (§1)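 HepG-2 cells were plated and grown 24 h at 37 °C, then treated 48 h at 0, 0.0625, 0.125 or 0.25 µM, with 0.1% DMSO as control. Cells were fixed overnight in 70% ethanol at 4 °C, treated with RNase A and stained with propidium iodide. DNA content was measured by flow cytometry to give cell-cycle phase distribution.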

[2] = test system: HT-29; assay: Antiproliferative activity against human HT-29 cells after 72 hrs by MTT assay; assay type: functional, cell-based; details: HT-29, 72 h
Summary of the method: (§2)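 MTT assay. Cells were seeded and grown 24 h at 37 °C in 5% CO2, then exposed to compound or left untreated for 72 h. MTT (5 mg/mL stock) was added for 4 h and the formazan dissolved in DMSO. OD was read at 570 nm. IC50 is the concentration giving 50% growth inhibition, reported as mean ± SD of three independent experiments. Vehicle reference was 0.1% DMSO.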

[3] = test system: L02; assay: Cytotoxicity against human L02 cells assessed as reduction in cell viability after 72 hrs by MTT assay; assay type: cell-based; details: L02, 72 h; summary of the method: as §2
[4] = Selectivity index, ratio of IC50 for human L02 cells to IC50 for human HepG2 cells; assay type: toxicity; details: L02 cells and HepG2 cells, read-out: Ratio IC50
Summary of the method: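 MTT assay: cells grown 24 h at 37 °C, 5% CO2, then exposed 72 h; MTT (5 mg/mL) added for 4 h, formazan dissolved in DMSO, OD read at 570 nm. Vehicle 0.1% DMSO. Three independent experiments.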

[5] = test system: HepG2; assay: Cell cycle arrest in human HepG2 cells assessed as G2 phase accumulation at 0.125 uM after 48 hrs by propidium iodide staining based flow cytometry (reference value: 23.38%); assay type: functional; summary of the method: as §1
[6] = test system: HepG2; assay: Cell cycle arrest in human HepG2 cells assessed as G2 phase accumulation at 0.0625 uM after 48 hrs in presence of hemoglobin by propidium iodide staining based flow cytometry (reference value: 10.67%); assay type: functional
[7] = test system: HepG2; assay: Cell cycle arrest in human HepG2 cells assessed as G2 phase accumulation at 0.125 uM after 48 hrs in presence of hemoglobin by propidium iodide staining based flow cytometry (reference value: 10.67%); assay type: functional
[8] = test system: HepG2; assay: Induction of apoptosis in human HepG2 cells assessed as chromatin condensation at 0.0625 to 0.25 uM measured after 48 hrs by Hoechst 33258 staining based fluorescent microscopic analysis; assay type: functional, cell-based
Summary of the method: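 After 48 h exposure to 0.0625, 0.125 or 0.25 µM, or to 0.1% DMSO vehicle, HepG-2 cells were stained with Hoechst 33258. Nuclear morphology, including chromatin condensation and fragmentation, was inspected by fluorescence microscopy.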

[9] = test system: HepG2; assay: Induction of apoptosis in human HepG2 cells assessed as viable cells at 0.0625 uM after 48 hrs by Annexin V-APC/7-AAD staining based flow cytometry (reference value: 91.07%); assay type: functional; details: HepG2, 48 h, read-out: Activity
[10] = test system: HepG2; assay: Induction of apoptosis in human HepG2 cells assessed as early apoptotic cells at 0.125 uM after 48 hrs by […] based flow cytometry (reference value: 3.18%); assay type: functional
[11] = test system: HepG2; assay: Induction of apoptosis in human HepG2 cells assessed as late apoptotic cells at 0.125 uM after 48 hrs by […] (reference value: 3.36%); assay type: functional
[12] = test system: HepG2; assay: Induction of apoptosis in human HepG2 cells assessed as necrotic cells at 0.125 uM after 48 hrs by Annexin V-APC/7-AAD staining based flow cytometry (reference value: 2.40%); assay type: functional
[13] = test system: HepG2; assay: Induction of apoptosis in human HepG2 cells assessed as necrotic cells at 0.25 uM after 48 hrs by Annexin V-APC/7-AAD staining based flow cytometry (reference value: 2.40%); assay type: functional
[14] = test system: HepG2; assay: Induction of apoptosis in human HepG2 cells assessed as early apoptotic cells at 0.0625 uM after 48 hrs in presence of hemoglobin by Annexin V-APC/7-AAD staining based flow cytometry (reference value: 3.18%); assay type: functional
[15] = test system: HepG2; assay: Induction of apoptosis in human HepG2 cells assessed as early apoptotic cells at 0.125 uM after 48 hrs in presence of hemoglobin by Annexin V-APC/7-AAD staining based flow cytometry (reference value: 3.18%); assay type: functional
[16] = test system: HepG2; assay: Induction of apoptosis in human HepG2 cells assessed as late apoptotic cells at 0.125 uM after 48 hrs in presence of hemoglobin by Annexin V-APC/7-AAD staining based flow cytometry (reference value: 3.36%); assay type: functional
[17] = test system: HepG2; assay: Induction of apoptosis in human HepG2 cells assessed as late apoptotic cells at 0.25 uM after 48 hrs in presence of hemoglobin by Annexin V-APC/7-AAD staining based flow cytometry (reference value: 3.36%); assay type: functional
[18] = test system: HepG2; assay: Induction of apoptosis in human HepG2 cells after 48 hrs by […]; assay type: functional, cell-based
[19] = test system: HepG2; assay: Induction of apoptosis in human HepG2 cells assessed as cell population with intact mitochondrial membrane potential at 0.125 uM measured after 48 hrs by JC-1 staining based flow cytometry (reference value: 98.51%); assay type: functional
Summary of the method: (§3)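 HepG-2 cells were exposed 48 h to 0.0625, 0.125 or 0.25 µM or to vehicle, then washed in PBS and stained with JC-1 in the dark. Red aggregate versus green monomer fluorescence was measured by flow cytometry to give the percentages of cells with healthy versus collapsed mitochondrial membrane potential.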

[20] = test system: HepG2; assay: Induction of apoptosis in human HepG2 cells assessed as cell population with mitochondrial membrane potential loss at 0.125 uM measured after 48 hrs by JC-1 staining based flow cytometry (reference value: 1.49%); assay type: functional; summary of the method: as §3
[21] = test system: HepG2; assay: Induction of apoptosis in human HepG2 cells assessed as cell population with mitochondrial membrane potential loss at 0.25 uM measured after 48 hrs by JC-1 staining based flow cytometry (reference value: 1.49%); assay type: functional; summary of the method: as §3
[22] = test system: HepG2; assay: Downregulation of HO-1 expression in human HepG2 cells after 24 hrs by protein array assay; assay type: functional, cell-based
Summary of the method: (§4)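 Lysates from HepG-2 cells treated 24 h were incubated overnight at 4 °C on a membrane array of 35 apoptosis-related proteins. A biotinylated detection antibody cocktail was then applied for 1 h at room temperature. Relative expression was read from chemiluminescent spots by densitometry.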

[23] = test system: HepG2; assay: Downregulation of HO-2 expression in human HepG2 cells after 24 hrs by protein array assay; assay type: functional, cell-based; summary of the method: as §4
[24] = test system: HepG2; assay: Downregulation of survivin expression in human HepG2 cells after 24 hrs by protein array assay; assay type: functional, cell-based; summary of the method: as §4
[25] = test system: HepG2; assay: Upregulation of Bax level in human HepG2 cells up to 0.25 uM after 48 hrs by Western blot method; assay type: functional, cell-based
[26] = test system: HepG2; assay: Downregulation of Bcl-2 level in human HepG2 cells up to 0.25 uM after 48 hrs by Western blot method; assay type: functional, cell-based
Summary of the method: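 HepG-2 cells were exposed 48 h to 0, 0.0625, 0.125 or 0.25 µM and lysed on ice for 20 min. Equal protein loads were run on 12% SDS-PAGE and transferred to PVDF. Membranes were probed overnight at 4 °C with primary antibodies, then with HRP-conjugated secondaries, and detected by ECL chemiluminescence.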

C[C@H]1CCC/C=C/[C@@H]2C[C@H](OC(=O)CCCC(=O)OCCOc3no[n+]([O-])c3S(=O)(=O)c3ccccc3)C[C@H]2[C@H](OC(=O)CCCC(=O)OCCOc2no[n+]([O-])c2S(=O)(=O)c2ccccc2)/C=C/C(=O)O1
Activity [1]: 32.84%
IC50 [2]: 0.16 µM
IC50 [3]: 6 µM
selectivity ratio [4]: 33
Activity [5]: 17%
Activity [6]: 7.2%
Activity [7]: 6.22%
Activity [8]: Active
viability at 0.0625 µM [9]: 82.1%
Activity [10]: 13.23%
Activity [11]: 21.42%
Activity [12]: 2.4%
Activity [13]: 5.47%
Activity [14]: 3.25%
Activity [15]: 3.49%
Activity [16]: 9.87%
Activity [17]: 12.24%
Activity [18]: Dose-dependent effect
Activity [19]: 64.55%
Activity [20]: 35.45%
Activity [21]: 60.14%
Activity [22]: Active
Activity [23]: Active
Activity [24]: Active
Activity [25]: Active
Activity [26]: Active
